Measured values reported in ChEMBL document CHEMBL4428071 (J Med Chem, 2016).
Activity calls are given as the source filed them. The rule behind the calls is not given here.

Key:
[1] = Half life in Sprague-Dawley rat at 1 mg/kg, iv measured up to 8 hrs post dosing; format: ADME, organism-based; details: in vivo
In short: (§1)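 Male Sprague-Dawley rats, 8 weeks old, fasted overnight; iv dosing from a 1 mg/mL solution in 5% DMSO/40% PEG400/55% saline. Jugular-vein blood (~0.2 mL, heparinised) taken at 1, 5, 15, 30 min and 1, 2, 4, 6, 8 h; plasma held at -80 °C until analysis; n=3.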

[2] = Tmax in Sprague-Dawley rat at 1 mg/kg, iv measured up to 8 hrs post dosing; format: ADME, organism-based; details: in vivo
In short: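 Male Sprague-Dawley rats, 8 weeks old, fasted overnight, dosed at 1 mg/kg iv from a 1 mg/mL stock in 5% DMSO/40% PEG400/55% saline. About 0.2 mL jugular blood taken into heparin at 1 min to 8 h. Plasma held at -80 °C until analysis. n = 3, mean reported.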

[3] = molecular target: T1, Mast/stem cell growth factor receptor Kit (Homo sapiens, UniProt P10721); assay: Inhibition of TEL-fused cKIT (unknown origin) expressed in mouse BA/F3 cells assessed as cell growth inhibition after 72 hrs by cell titer-glo assay; format: cell-based
T1 sequence (P10721 whole entry, the tested form may be a part): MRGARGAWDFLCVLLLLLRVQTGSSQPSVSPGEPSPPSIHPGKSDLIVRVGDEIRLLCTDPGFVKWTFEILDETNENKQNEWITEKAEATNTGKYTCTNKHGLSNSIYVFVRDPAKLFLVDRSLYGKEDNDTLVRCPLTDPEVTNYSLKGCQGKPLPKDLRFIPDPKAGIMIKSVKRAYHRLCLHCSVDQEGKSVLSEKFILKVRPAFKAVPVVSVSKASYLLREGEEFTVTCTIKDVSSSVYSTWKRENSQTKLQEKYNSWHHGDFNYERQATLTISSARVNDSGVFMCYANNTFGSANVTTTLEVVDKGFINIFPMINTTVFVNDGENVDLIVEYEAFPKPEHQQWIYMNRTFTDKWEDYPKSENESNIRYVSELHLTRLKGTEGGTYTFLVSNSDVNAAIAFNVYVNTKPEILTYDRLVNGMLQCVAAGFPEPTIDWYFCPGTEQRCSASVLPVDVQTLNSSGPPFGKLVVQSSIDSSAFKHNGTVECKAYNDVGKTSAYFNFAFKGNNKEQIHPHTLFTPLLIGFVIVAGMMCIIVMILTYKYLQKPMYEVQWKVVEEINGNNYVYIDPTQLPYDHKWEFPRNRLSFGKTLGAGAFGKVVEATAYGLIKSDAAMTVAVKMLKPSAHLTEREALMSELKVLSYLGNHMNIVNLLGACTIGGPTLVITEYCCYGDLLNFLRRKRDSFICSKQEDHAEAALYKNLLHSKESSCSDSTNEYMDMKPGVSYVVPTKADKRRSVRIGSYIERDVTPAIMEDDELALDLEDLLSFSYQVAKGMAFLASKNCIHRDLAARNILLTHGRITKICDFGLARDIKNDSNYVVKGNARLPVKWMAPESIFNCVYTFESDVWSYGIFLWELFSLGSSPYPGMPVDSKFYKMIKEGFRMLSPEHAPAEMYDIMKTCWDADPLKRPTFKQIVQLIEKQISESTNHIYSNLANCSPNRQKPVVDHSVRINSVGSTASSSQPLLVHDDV

[4] = test system: Mast/stem cell growth factor receptor Kit (Homo sapiens), P10721 [T670I]; assay: Inhibition of TEL-fused cKIT T670I mutant (unknown origin) expressed in mouse BA/F3 cells assessed as cell growth inhibition after 72 hrs by cell titer-glo assay; format: cell-based
In short: (§2)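 Cells seeded at 3000 per well and exposed to serial compound dilutions for 72 h. Viability read by CellTiter-Glo luminescence and normalised to DMSO controls; mean of three independent measurements. BaF3 lines kept IL-3-free in RPMI 1640/10% FBS after retroviral transduction and puromycin selection. GIST lines grown in DMEM/10% FBS.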

[5] = Cytotoxicity mouse BA/F3 cells assessed as cell growth inhibition after 72 hrs by cell titer-glo assay; format: cell-based, BaF3; in short: as §2
[6] = test system: Mast/stem cell growth factor receptor Kit (Homo sapiens), P10721 [V559D,T670I]; assay: Inhibition of TEL-fused cKIT T670I/V559D double mutant (unknown origin) expressed in mouse BA/F3 cells assessed as cell growth inhibition after 72 hrs by cell titer-glo assay; format: cell-based; in short: as §2
[7] = molecular target: T1, Mast/stem cell growth factor receptor Kit; assay: Inhibition of wild type cKIT in human GIST-T1 cells assessed as cell growth inhibition after 72 hrs by cell titer-glo assay; format: cell-based
In short: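 GIST-T1 cells (cKIT wt) grown in DMEM with 10% FBS and 1% penicillin/streptomycin at 37 °C, 5% CO2. Viability read by CellTiter-Glo luminescence and normalized to DMSO controls. GI50 taken from the mean of three independent measurements.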

[8] = molecular target: T2, Mast/stem cell growth factor receptor Kit (Homo sapiens, UniProt P10721, T670I); assay: Inhibition of His-tagged cKIT T670I mutant (544 to 935 residues) (unknown origin) expressed in Sf9 cells using Poly(4:1 Glu, Tyr) peptide as substrate after 1 hr by ADP-glo kinase assay
T2 sequence (P10721 26-976 T670I limits assumed): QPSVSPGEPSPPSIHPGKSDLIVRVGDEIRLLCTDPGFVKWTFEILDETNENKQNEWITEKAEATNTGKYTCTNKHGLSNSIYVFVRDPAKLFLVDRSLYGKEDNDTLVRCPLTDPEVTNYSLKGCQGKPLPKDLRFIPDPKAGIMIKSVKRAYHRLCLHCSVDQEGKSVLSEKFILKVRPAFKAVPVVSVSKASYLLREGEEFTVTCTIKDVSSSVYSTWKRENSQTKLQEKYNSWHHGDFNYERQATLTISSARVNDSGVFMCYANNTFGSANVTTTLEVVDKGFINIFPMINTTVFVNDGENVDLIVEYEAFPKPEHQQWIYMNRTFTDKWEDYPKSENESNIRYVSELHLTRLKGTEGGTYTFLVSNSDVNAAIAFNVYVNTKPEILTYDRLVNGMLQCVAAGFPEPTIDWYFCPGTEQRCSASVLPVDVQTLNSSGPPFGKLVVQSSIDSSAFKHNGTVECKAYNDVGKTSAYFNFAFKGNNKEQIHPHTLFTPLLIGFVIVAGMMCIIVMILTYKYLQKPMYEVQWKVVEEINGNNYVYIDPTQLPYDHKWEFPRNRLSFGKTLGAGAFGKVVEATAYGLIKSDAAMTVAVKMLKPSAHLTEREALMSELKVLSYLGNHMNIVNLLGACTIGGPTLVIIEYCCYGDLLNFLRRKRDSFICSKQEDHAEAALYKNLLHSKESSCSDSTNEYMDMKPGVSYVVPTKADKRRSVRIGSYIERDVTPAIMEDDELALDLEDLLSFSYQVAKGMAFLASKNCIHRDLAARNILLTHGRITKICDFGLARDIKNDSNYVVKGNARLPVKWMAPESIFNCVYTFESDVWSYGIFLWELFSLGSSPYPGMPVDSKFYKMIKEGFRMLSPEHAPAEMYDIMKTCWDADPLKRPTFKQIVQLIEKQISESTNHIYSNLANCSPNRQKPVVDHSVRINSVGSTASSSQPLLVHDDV

[9] = molecular target: Cyclin-dependent kinase-like 2 (Homo sapiens) (UniProt Q92772); assay: Inhibition of partial length human CDKL2 expressed in bacterial expression system assessed as activity remaining at 1 uM by kinome scan assay
[10] = molecular target: Macrophage colony-stimulating factor 1 receptor (Homo sapiens) (UniProt P07333); assay: Inhibition of partial length human CSF1R expressed in bacterial expression system assessed as activity remaining at 1 uM by kinome scan assay
Sequence of Macrophage colony-stimulating factor 1 receptor (Homo sapiens) (P07333 whole entry): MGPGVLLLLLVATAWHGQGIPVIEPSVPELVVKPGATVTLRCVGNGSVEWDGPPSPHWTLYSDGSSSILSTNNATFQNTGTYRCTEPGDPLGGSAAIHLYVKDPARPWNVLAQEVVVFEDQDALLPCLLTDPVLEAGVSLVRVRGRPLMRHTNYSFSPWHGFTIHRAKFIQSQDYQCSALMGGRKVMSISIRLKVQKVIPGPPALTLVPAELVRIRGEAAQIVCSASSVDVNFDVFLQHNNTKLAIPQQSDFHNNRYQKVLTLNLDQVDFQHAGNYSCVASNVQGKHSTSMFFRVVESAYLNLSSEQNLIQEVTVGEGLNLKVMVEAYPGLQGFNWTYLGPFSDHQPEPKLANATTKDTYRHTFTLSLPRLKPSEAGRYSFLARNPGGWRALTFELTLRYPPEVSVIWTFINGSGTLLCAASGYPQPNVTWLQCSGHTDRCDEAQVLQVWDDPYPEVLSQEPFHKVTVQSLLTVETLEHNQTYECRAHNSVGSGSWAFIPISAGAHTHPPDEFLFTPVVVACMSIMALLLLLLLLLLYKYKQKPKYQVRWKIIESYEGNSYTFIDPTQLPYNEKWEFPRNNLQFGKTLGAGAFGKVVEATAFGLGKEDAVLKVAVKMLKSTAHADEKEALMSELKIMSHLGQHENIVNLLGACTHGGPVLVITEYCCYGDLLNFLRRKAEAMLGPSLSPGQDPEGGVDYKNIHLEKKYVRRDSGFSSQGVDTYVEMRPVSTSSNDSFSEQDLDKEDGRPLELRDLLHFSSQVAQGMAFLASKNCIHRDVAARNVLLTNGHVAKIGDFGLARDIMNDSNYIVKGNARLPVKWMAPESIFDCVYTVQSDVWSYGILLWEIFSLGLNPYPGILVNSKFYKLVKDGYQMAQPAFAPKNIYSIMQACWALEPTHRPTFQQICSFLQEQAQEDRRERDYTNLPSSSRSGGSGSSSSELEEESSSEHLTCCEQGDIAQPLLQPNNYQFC

[11] = molecular target: Platelet-derived growth factor receptor beta (Homo sapiens) (UniProt P09619); assay: Inhibition of partial length human PDGFRbeta expressed in bacterial expression system assessed as activity remaining at 1 uM by kinome scan assay
Sequence of Platelet-derived growth factor receptor beta (Homo sapiens) (P09619 whole entry, the tested form may be a part): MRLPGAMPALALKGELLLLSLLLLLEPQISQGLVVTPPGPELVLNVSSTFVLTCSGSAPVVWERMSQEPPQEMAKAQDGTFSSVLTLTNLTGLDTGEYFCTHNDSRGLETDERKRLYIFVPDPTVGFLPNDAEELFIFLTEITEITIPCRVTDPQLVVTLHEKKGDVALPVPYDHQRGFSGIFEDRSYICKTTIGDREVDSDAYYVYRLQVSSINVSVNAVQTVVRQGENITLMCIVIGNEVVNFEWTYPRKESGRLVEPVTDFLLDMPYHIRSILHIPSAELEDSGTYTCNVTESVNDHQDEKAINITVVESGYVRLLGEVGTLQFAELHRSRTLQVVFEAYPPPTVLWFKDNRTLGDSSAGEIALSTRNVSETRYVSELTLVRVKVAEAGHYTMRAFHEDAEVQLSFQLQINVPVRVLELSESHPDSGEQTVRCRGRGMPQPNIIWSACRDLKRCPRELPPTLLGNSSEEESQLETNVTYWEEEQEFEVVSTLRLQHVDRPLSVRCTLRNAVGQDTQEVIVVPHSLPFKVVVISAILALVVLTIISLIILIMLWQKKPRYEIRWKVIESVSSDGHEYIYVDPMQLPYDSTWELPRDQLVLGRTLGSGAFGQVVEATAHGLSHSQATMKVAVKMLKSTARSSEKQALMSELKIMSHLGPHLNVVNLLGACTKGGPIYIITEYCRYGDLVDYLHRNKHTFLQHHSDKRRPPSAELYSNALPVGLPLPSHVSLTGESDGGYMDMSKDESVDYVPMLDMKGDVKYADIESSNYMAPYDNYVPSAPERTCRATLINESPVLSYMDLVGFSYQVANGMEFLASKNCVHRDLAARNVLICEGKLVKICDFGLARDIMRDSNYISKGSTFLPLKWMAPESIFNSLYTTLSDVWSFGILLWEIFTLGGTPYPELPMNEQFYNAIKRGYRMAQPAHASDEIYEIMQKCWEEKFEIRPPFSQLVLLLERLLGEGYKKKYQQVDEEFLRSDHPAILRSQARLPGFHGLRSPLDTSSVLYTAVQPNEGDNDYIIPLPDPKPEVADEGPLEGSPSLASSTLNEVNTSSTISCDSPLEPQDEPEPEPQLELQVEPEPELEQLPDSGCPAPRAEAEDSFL

[12] = molecular target: Proto-oncogene tyrosine-protein kinase receptor Ret (Homo sapiens) (UniProt P07949); assay: Inhibition of TEL-fused partial length human RET expressed in mouse BA/F3 cells after 72 hrs by cell titer-glo assay; format: cell-based; in short: as §2
Sequence of Proto-oncogene tyrosine-protein kinase receptor Ret (Homo sapiens) (P07949 whole entry, the tested form may be a part): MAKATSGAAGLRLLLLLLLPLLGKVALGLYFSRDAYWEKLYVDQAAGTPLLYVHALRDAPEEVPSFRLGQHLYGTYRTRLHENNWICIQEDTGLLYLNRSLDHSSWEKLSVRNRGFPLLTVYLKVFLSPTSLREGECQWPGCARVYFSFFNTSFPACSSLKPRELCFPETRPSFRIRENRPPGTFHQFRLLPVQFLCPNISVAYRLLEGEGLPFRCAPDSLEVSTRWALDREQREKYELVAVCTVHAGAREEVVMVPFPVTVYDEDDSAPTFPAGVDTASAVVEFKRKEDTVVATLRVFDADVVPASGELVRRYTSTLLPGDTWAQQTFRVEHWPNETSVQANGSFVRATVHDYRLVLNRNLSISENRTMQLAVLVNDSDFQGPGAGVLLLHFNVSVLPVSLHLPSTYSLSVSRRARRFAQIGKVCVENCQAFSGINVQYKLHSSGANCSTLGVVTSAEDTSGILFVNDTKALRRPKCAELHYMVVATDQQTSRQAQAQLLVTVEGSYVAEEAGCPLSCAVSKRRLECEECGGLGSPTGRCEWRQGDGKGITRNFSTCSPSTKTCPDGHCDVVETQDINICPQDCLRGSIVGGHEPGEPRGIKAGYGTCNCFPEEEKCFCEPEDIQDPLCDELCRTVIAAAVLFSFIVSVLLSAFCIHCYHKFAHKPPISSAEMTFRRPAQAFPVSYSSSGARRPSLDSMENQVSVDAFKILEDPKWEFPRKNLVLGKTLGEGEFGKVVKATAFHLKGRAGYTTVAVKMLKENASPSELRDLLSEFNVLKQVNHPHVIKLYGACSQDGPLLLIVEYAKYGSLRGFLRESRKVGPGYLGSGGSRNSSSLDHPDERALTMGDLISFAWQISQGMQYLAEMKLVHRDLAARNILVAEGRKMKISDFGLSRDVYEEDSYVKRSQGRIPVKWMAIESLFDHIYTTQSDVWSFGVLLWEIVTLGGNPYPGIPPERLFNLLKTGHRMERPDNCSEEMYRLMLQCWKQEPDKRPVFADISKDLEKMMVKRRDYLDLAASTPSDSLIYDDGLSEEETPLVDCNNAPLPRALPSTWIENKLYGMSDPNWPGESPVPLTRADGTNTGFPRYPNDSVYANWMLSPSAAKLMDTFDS

[13] = molecular target: Platelet-derived growth factor receptor beta (Homo sapiens) (UniProt P09619); assay: Inhibition of TEL-fused partial length human PDGFRbeta expressed in mouse BA/F3 cells after 72 hrs by cell titer-glo assay; format: cell-based; in short: as §2
[14] = molecular target: T1, Mast/stem cell growth factor receptor Kit; assay: Inhibition of wild type cKIT in human GIST-T1 cells assessed as downregulation of S6 phosphorylation at S235/236 after 1 hr by Western blot analysis; format: cell-based
In short: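 GIST-T1 cells in DMEM with 10% FBS were exposed to serially diluted compound for 1 h, then lysed. Lysates were analysed by western blot with phospho-specific antibodies against AKT (Ser473), ERK1/2 (Thr202/Tyr204) and S6 ribosomal protein (Ser235/236), each alongside its total protein.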

[15] = molecular target: T2, Mast/stem cell growth factor receptor Kit; assay: Inhibition of cKIT T670I mutant autophosphorylation at Y703 in human GIST-5R cells at 0.1 to 3 uM after 1 hr by Western blot analysis; format: cell-based
In short: (§3)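 GIST-T1 or GIST-5R cells in DMEM with 10% FBS were treated with serially diluted compound for 1 h. Cells were then lysed and analysed by western blotting.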

[16] = molecular target: T2, Mast/stem cell growth factor receptor Kit; assay: Inhibition of cKIT T670I mutant in human GIST-5R cells assessed as downregulation of ERK phosphorylation at T202/204 after 1 hr by Western blot analysis; format: cell-based; in short: as §3
Homo sapiens = species on record: Homo sapiens; assay: Induction of apoptosis in human GIST5R cells assessed as increase in cleaved PARP levels after at 30 nM 24 hrs by Western blot analysis; format: functional, cell-based
In short: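 GIST-T1 or GIST-5R cells in DMEM with 10% FBS were exposed to serially diluted compound for 24 h. Apoptosis was assessed by western blot with PARP and GAPDH antibodies.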

[17] = AUC (0 to infinity) in Sprague-Dawley rat at 1 mg/kg, iv measured up to 8 hrs post dosing; format: ADME, organism-based; design: dose 1 mg/kg, route intravenous, time infinity; details: in vivo; in short: as §1
[18] = Apparent clearance in Sprague-Dawley rat at 1 mg/kg, iv measured up to 8 hrs post dosing; format: ADME, organism-based; details: in vivo, read-out: CL(app) (converted); in short: as §1
BaF3 [19] = assay: Antitumor activity against TEL-fused cKIT T670I mutant expressing mouse BA/F3 cells allografted in nu/nu mouse assessed as tumor growth inhibition at 25 mg/kg, ip administered daily for 10 days; format: functional; details: 240 h, read-out: TGI
In short: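 Female nu/nu mice, 5 weeks old at purchase, given 1 million BaF3-TEL-cKIT-T670I cells in PBS/Matrigel 1:1 subcutaneously on the right flank. At tumour volume 200–400 mm3, randomised into groups of 7 and dosed IP daily for 10 days (25, 50, 100 mg/kg/d or vehicle: 0.5% methylcellulose/0.4% Tween80 in water). Tumour volume (W2×L/2) and body weight recorded daily.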

BaF3 [20] = assay: Induction of apoptosis in mouse BA/F3 cells harboring TEL-fused cKIT T670I mutant allografted in nu/nu mouse at 25 to 100 mg/kg, ip administered daily for 10 days by TUNEL staining based microscopic analysis; format: functional, organism-based
In short: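 Tumour sections from the daily-IP, 10-day BaF3-TEL-cKIT-T670I xenograft study were deparaffinised and digested with proteinase K for 15 min at RT. Peroxidase blocked in 3% H2O2/methanol. TdT reaction 1 h at 37 °C, converter-POD 30 min at 37 °C, DAB ~8 min, haematoxylin counterstain.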

[21] = molecular target: T1, Mast/stem cell growth factor receptor Kit; assay: Ratio of imatinib IC50 to compound IC50 for TEL-fused cKIT (unknown origin) expressed in mouse BA/F3 cells; format: cell-based
[22] = molecular target: T1, Mast/stem cell growth factor receptor Kit; assay: Inhibition of partial length human cKIT expressed in bacterial expression system assessed as activity remaining at 1 uM by kinome scan assay

## CCC(=O)NCC1CCN(c2ccc(NC(=O)Nc3cccc(Oc4ccnc5cc(OC)c(OC)cc45)c3)cc2C(F)(F)F)CC1
[1]
  half-life: 122 min
[2]
  Tmax: 1.02 min
[3]
  GI50: 57 nM
[4]
  GI50: 63 nM
[5]
  GI50 at 72 h: > 10 µM
[6]
  GI50: 73 nM
[7]
  GI50: 4 nM
[8]
  IC50: 99 nM
[9]
  Activity: 0%
[10]
  Activity: 0.05%
[11]
  Activity: 0%
[12]
  GI50: 120 nM
[13]
  GI50: 5 nM
[14]
  EC50: < 100 nM
[15]
  EC50: < 100 nM
[16]
  EC50: < 100 nM
Homo sapiens
  Activity: Active
[17]
  AUC: 385 ng·h/mL
[18]
  clearance: 46 mL/min/kg
BaF3 [19]
  inhibition in vivo at 25 mg/kg: 18.3%
BaF3 [20]
  Activity: Active
[21]
  Ratio IC50: 10
[22]
  Activity: < 1%
